Bioassay records: PubChem BioAssay, The Scripps Research Institute Molecular Screening Center
TDP2 inh: blocks human TDP2 phosphodiesterase activity | 0.34% of 370,000 active | inhibition, % at 12.8 µM | recombinant TDP2, T5PNP hydrolysis, p-nitrophenol absorbance 415 nm | O95551 | AID 720702;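 active = inhibition above the mean of all tested compounds plus 3 SD, set per campaign, cut at about 25% in these data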;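 also: 0% = DMSO with enzyme and 100% = buffer with substrate but no TDP2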
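Assay system: recombinant human TDP2 / Reagent: T5PNP substrate at 5 mM, a TopII-DNA adduct mimic / Measured by: epi absorbance from released p-nitrophenol / Evaluation: % inhibition relative to enzyme-containing and enzyme-free wells / Control set: enzyme-free and DMSO wells / Replicates: each compound tested once, singlicate / Schedule: enzyme reaction with compound for 2 h at 37 °C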
LEDGF integ inh: blocks HIV-1 LEDGF/p75-dependent DNA integration; 0.64% of 370,000 active; AID 743269; inhibition, % at 3.7 µM; TR-FRET IN-LEDGF/p75 DNA integration, Eu/Cy5;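 active = inhibition above the screen-wide mean plus 3 SD, cut at about 13% in these data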;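 also: signal is the Cy5 over europium emission ratio at 671 and 618 nm; 0% = plate median of compound wells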
Rin1-Abl PPI inh: human Rin1-Abl interaction inhibition | inhibition, % at 7.35 µM | 0.4% of 360,000 active | AID 588664 | TR-FRET Rin1/Abl binding, biochemical; in the data active = inhibition above about 5%, passing the limit was not always enough
Target sequence (P00519 whole entry, looked up): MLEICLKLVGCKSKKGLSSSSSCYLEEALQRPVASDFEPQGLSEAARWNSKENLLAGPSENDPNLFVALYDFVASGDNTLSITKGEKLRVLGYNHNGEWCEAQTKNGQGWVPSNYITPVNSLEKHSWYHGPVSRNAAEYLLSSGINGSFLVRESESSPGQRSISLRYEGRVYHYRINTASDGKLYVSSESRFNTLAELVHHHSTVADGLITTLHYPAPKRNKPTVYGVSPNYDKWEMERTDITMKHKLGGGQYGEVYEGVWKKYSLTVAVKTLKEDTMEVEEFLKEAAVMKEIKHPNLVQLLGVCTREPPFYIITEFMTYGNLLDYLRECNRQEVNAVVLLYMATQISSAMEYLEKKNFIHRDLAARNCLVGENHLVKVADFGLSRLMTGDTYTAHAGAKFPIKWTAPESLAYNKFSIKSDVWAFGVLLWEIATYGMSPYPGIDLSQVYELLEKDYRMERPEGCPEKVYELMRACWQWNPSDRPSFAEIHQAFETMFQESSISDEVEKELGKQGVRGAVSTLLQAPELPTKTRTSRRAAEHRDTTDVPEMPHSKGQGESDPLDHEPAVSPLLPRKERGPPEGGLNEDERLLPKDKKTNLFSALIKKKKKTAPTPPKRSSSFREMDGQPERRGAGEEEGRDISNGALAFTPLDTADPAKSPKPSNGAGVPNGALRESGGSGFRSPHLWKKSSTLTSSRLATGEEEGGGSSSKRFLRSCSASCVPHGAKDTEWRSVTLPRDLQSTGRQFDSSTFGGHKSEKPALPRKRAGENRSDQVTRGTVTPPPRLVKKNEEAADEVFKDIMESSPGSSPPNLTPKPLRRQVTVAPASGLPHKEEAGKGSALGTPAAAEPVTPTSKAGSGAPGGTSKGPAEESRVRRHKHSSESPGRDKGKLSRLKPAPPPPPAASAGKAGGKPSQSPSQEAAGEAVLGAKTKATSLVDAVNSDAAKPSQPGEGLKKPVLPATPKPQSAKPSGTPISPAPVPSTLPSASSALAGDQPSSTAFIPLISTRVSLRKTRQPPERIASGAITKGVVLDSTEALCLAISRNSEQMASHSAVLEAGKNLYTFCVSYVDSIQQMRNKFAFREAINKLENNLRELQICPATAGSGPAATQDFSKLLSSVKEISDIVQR
Target sequence (Q13671 whole entry, looked up): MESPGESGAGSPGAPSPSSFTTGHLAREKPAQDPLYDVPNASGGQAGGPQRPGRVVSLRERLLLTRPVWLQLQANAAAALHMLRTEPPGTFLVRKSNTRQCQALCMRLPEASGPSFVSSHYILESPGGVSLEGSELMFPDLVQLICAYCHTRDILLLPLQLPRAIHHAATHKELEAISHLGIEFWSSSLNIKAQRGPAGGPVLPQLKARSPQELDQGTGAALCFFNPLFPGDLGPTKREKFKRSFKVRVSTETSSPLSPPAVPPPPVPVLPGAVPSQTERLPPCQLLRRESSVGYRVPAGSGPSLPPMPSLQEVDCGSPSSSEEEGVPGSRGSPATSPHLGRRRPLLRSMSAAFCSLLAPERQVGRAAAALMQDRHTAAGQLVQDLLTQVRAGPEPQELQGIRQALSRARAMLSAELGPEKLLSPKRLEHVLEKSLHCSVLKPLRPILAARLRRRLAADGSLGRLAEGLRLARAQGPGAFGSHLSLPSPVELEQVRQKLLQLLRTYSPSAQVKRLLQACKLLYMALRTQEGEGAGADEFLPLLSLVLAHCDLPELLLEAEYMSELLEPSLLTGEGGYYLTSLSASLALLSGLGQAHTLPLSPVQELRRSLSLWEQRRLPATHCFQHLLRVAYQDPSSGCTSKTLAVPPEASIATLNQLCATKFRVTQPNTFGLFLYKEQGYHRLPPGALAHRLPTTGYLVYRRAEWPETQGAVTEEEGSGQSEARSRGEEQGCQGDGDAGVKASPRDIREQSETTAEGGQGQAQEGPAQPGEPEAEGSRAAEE
MBD2 DNA inh: inhibitors of human MBD2 binding to methylated oligonucleotide. TR-FRET. inhibition, % at 4.4 µM. 0.31% of 370,000 active; in the data active = inhibition above about 13%
UHRF1 MBD2 ctr: blocks human UHRF1 binding to methylated DNA; Q96T88; UHRF1 binding to methylated oligo, TR-FRET; inhibition, % at 4.4 µM; 0.75% of 370,000 active; AID 687016; in the data active = inhibition above about 21%;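 also: UHRF1 SRA domain binding a hemimethylated CpG hairpin DNA probe; 0% = median of test compound wells and 100% = reference inhibitor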
The depositor's hits bear a star; nt = no result shown; ! = repeats disagree. Compounds with a hit are over-represented: about 1.9% of the library has one in this group of screens.

SMILES	TDP2 inh	LEDGF integ inh	Rin1-Abl PPI inh	MBD2 DNA inh	UHRF1 MBD2 ctr
Cc1cc(NS(=O)(=O)c2ccc(NC(=O)CSc3nnc(-c4ccco4)n3-c3ccc(Cl)cc3)cc2)nc(C)n1	-6	-2	nt	4	2
CCCC/C=C1\CCc2c([nH]c3ccccc23)C1=O	-3	0	0	0	24*
CC1(c2ccc3ccccc3c2)NC(=O)N(CC(=O)N2CCCC(C(F)(F)F)C2)C1=O (configuration not stated)	-2	7	-3	-7	-2
COc1ccc(/C=C/C(=O)Nc2ccc(NC(C)=O)cc2)cc1S(=O)(=O)N1CCOCC1	-4	-3	-1	0	32*
COc1ccc(-c2ccc(-c3nc4ccc(C)cn4c3NC3CCCCC3)cc2OC)cc1	-6	3	2	0	-1
COc1cccc(S(=O)(=O)N(C)C[C@H]2OCc3cnnn3CCCC(=O)N([C@@H](C)CO)C[C@H]2C)c1	6	-1	0	10	22*
CCCCCCCC(=O)N[C@H]1CC[C@@]23CCCN2C(=O)CCC[C@H]3[C@H]1C	1	0	nt	-8	-2
Cc1ccc(S(=O)(=O)N2CCC(C(=O)NCCN3CCOCC3)CC2)cc1C	7	-3	1	-6	-1
COc1ccc(-c2nnc(N3CCC(C)CC3)c3ccccc23)cc1	2	-3	1	2	0
COc1cc(C=Nn2c(-c3ccccc3F)n[nH]c2=S)ccc1OCc1ccccc1	12	1	nt	1	0
Nc1c(/C=C2/C=CC(=O)C(O)=C2)c(=O)nc2sc(CC(=O)N3CCCCC3)nn12	-13	16*	2	6	26*
O=C(OCN1C(=O)C(=O)c2ccccc21)c1ccc(Cl)cc1	13	0	-1	-1	-2
COc1ccc(NC(=O)CCc2nnc3ccc(N4CCC(C)CC4)nn23)cc1	10	-5	0	4	0
OC(c1ccccc1)(c1nc(-c2cccc(F)c2)cs1)C(F)(F)F (configuration not stated)	-4	-3	-3	-8	-1
Cc1ccc(CCNS(=O)(=O)c2c(C)nc3sccn3c2=O)cc1	-9	9	-2	5	23*
Cc1ccc(C2C(C#N)=C(N)Oc3cc4c(cc32)OCO4)cc1 (configuration not stated)	-6	7	-3	0	2
COc1ccc(Br)c(C=O)c1OS(=O)(=O)c1ccc(C)cc1	3	16*	0	-1	-2
CCCc1nc2c3ccccc3ccn2c1Cc1cccc(F)c1	-16	4	2	4	21*
COc1ccc(-c2nc3cc(C)c(Br)c(C)n3c2Cc2ccccc2C(F)(F)F)cc1OC	9	-2	nt	7	25*
c1ccc(-c2cccc(CNc3nc(-c4ccccn4)nnc3-c3ccccc3)c2)cc1	0	1	nt	0	0
O=C(Nc1ccc2nc3n(c(=O)c2c1)CCCCC3)c1cc([N+](=O)[O-])ccc1F	1	1	1	0	3
O=C(c1ccco1)N1CCN(C(=O)c2ccc(CS(=O)c3ccc(Br)cc3)o2)CC1 (configuration not stated)	-3	-4	-3	-1	0
CCOC(=O)N(C)[C@H]1C[C@H]2c3[nH]c4c(-c5cccc(C)c5)cccc4c3CCN2C[C@H]1[C@H](C)O	-7	-3	nt	4	-2
Cc1cc(C)c(Nc2cc(S(=O)(=O)O)c(N)c3c2C(=O)c2ccccc2C3=O)c(C)c1	-6	-3	1	1	23*
COc1cc(C(=S)N2CCOCC2)ccc1OC(=O)c1cccc(C)c1	-7	-3	0	5	24*
SMILES	TDP2 inh	LEDGF integ inh	Rin1-Abl PPI inh	MBD2 DNA inh	UHRF1 MBD2 ctr
CCCOc1ccc(/C=C/C(=O)O)cc1OC	6	-1	1	-1	1
C[C@H]1CCC[C@H](O)CC(=O)c2c(O)cc(O)cc2CC(=O)O1	0	5	nt	-1	1
CC(=O)Nc1ccc(O)c(-c2nc3ccccc3s2)c1	-2	-5	-1	1	39*
N#C/C(=C\c1ccncc1)C(=O)Nc1ccc(C(=O)O)cc1	-23	9	-2	-1	0
COc1ccccc1CNC(=O)CSc1nc2c(oc3ccccc32)c(=O)n1CC1CCCO1 (configuration not stated)	-6	3	0	3	2
CCOC(=O)C1=C(COC(=O)C2(C)CC2(Cl)Cl)NC(=O)NC1c1ccccc1 (configuration not stated)	6	-1	0	-7	29*
COc1ccc(/C=C/C(=O)NC(=S)NNC(=O)c2c(-c3ccccc3)noc2C)cc1	12	-2	1	1	0
O=[N+]([O-])c1ccc(O)c(C=NNc2ccc(S(=O)(=O)O)cc2)c1	8	-1	4	1	24*
O=C(O)c1ccc(S(=O)(=O)/N=C2\C=C(Nc3ccccc3F)C(=O)c3ccccc32)cc1	89*	60*	3	-11	7
O=C(CCNC(=O)c1ccc(Br)cc1)NCCCN1CCOCC1	5	-2	2	6	23*
Cc1nn(-c2ccccc2)c2c1C(c1ccc(F)cc1F)C(C#N)=C(N)O2 (configuration not stated)	62*	9	5	-3	4
Cc1ccc(Cc2c(-c3ccc(C#N)cc3)nc3ccc(C)cn23)cc1	-1	-2	nt	9	20
CN1CCOc2ccc(S(=O)(=O)NCCc3ccc(Cl)cc3)cc21	-11	7	-2	5	30*
COc1ccc(CC(=O)N2CCN(C(=O)c3ccc4nc(C)n(C5CCCC5)c4c3)CC2)cc1	3	0	nt	-3	0
COc1ccc(C(C(=O)N(C)C2CCCC2)N(Cc2ccc(F)cc2)C(=O)c2ccc3ccccc3c2)cc1OC (configuration not stated)	1	-1	nt	4	2
COc1ccc(NC(=O)c2c[nH]n3c(=O)cc(C4CCN(C(=O)OC(C)(C)C)CC4)nc23)cc1Cl	-8	1	0	7	39*
COc1ccccc1Nc1ccc(C(=O)NC2CCCCC2)cn1	-10	-2	0	-2	27*
COc1ccc(C(=O)CSc2nnc(-c3cccs3)o2)cc1OC	8	0	nt	6	13
COc1ccc(S(=O)(=O)/N=C2\C=C(Nc3ccc(O)cc3)C(=O)c3ccccc32)cc1	67*	65*	-4	-6	0
O=C(NCc1cccc(C(F)(F)F)c1)O[C@H]1CC[C@@]23CCCN2C(=O)CCC[C@H]3C1	0	-2	nt	-1	-3
COc1ccc(-c2cc(NC(=O)Cc3c[nH]c4ccccc34)ccc2Nc2cccnc2)cc1F	2	-3	nt	2	-1
COC(=O)CSc1nc(SC)nc2c1sc1nc(-c3ccco3)c3c(c12)CC(C)(C)OC3	-7	3	1	2	24*
Cc1ccc(Cl)cc1NC(=S)N(Cc1ccccc1)Cc1cccnc1	-10	-7	-2	9	25*
CCC(=O)c1ccc(OCc2ccc(C(=O)c3ccccc3)cc2)cc1	-2	-1	-6	9	22*
